Data set [1] deals with Hepatitis C virus. In words: Antiviral activity against Hepatitis C virus genotype 1b expressing NS4B H94N mutant infected in human HuH7 cells after 48 hrs by luciferase reporter gene assay. The data set is classed as functional, organism-based, Hepacivirus hominis. Particulars: Huh-7, 48 h. (In a reporter assay the amount or activity of a reporter protein is the signal.)

Data set [2] deals with Hepatitis C virus. The experiment in a line: Antiviral activity against Hepatitis C virus genotype 1b infected in human HuH7 cells after 48 hrs by luciferase reporter gene assay. As to conditions: Huh-7, 48 h. The data set is classed as functional, organism-based, Hepacivirus hominis.
Data set [3] is described as follows: Displacement of [3H]-3-(1-(3-chloro-6-isopropyl-8-(trifluoromethyl)imidazo[1,2-a]pyridine-2-carbonyl)piperidin-4-yl)oxazolidin-2-one from HCV genotype 1b C-terminal His-tagged NS4B (1 to 261 aa) expressed in baculovirus infected SF9 cells after overnight incubation. Also noted: species or system Hepatitis C virus subtype 1b. For orientation: Displacement assays read how much labelled ligand stays bound in the presence of the test substance.

Data set [4] relates to Hepatitis C virus. The experiment in a line: Antiviral activity against Hepatitis C virus genotype 1b expressing NS4B V105M mutant infected in human HuH7 cells after 48 hrs by luciferase reporter gene assay. The data set is classed as functional, organism-based, Hepacivirus hominis. Particulars: Huh-7, 48 h.
The test system of data set [5] is Hepatitis C virus. The experiment in a line: Antiviral activity against Hepatitis C virus genotype 1a infected in human HuH7 cells after 48 hrs by luciferase reporter gene assay. The format is functional, organism-based, Hepacivirus hominis. As to conditions: subtype 1a, Huh-7, 48 h.
A further data set deals with Huh-7. In words: Cytotoxicity against human HuH7 cells at 50 uM after 2 days by Cell Titer Glo assay. The format is cell-based. As to conditions: huh-7, 48 h. A digest of the protocol: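 Huh7 cells were exposed to compound at 50 μM for 2 days and scored for cellular toxicity.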
Data set [6] is described as follows: Lipophilicity, log D of the compound by chromatographic analysis. The format is physicochemical. A digest of the protocol: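 Lipophilicity was measured chromatographically and reported as ChromLogD; ≥6 replicates.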
The subject of another data set is Rattus norvegicus. The experiment in a line: Prodrug conversion in CD rat assessed as 4-(3-chloro-6-cyclopropyl-8-(trifluoromethyl)imidazo[1,2-a]pyridine-2-carbonyl)-1-((trans)-4-hydroxycyclohexyl)piperazin-2-one level at 300 mg/kg, po. The data set is classed as ADME, organism-based. Also noted: dose 300 mg/kg, route oral. As to conditions: in vivo. A digest of the protocol: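 CD rats were given a single oral dose of 300 mg/kg of parent suspension or of prodrug. Plasma was assayed for the parent drug and for uncleaved prodrug.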

Data set [7] deals with Hepatitis C virus. In words: Antiviral activity against wild-type Hepatitis C virus genotype 1a infected in PXB mouse assessed as log reduction in viral mRNA titer at 100 mg/kg, po bid every 12 hrs for 7 days relative to control. The data set is classed as functional, Hepacivirus hominis, subtype 1a. Summed up:
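PXB mice were infected with HCV genotype 1a wild-type virus and treated 5−8 weeks later (n = 4/group). Oral dosing b.i.d. for 7 days: prodrug at 10 or 30 mg/kg, or positive control at 100 mg/kg. Serum HCV RNA titers (viral load) were followed over the course of dosing.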

SMILES strings stand for the structures. Where only a bound is given, the exact number is not on record here.

For `O=C(c1nn2c(C(F)(F)F)cc(C3CC3)cc2c1Cl)N1CCN(C(=O)[C@H]2C[C@H](O)C2)CC1`, the EC50 with Hepatitis C virus [1] was 330 nM; with Hepatitis C virus [2] it was 8.3 nM; in the data set on Hepatitis C virus [4], > 1000 nM; with Hepatitis C virus [5], 2 nM. Moreover, the concentration for half-maximal inhibition (IC50) in [3] is < 40 nM.

Take `O=C(c1nc2c(C(F)(F)F)cc(C3CC3)cn2c1Cl)N1CCN([C@@H]2C[C@H]3C[C@H]3C2)C(=O)C1`: the EC50 with Hepatitis C virus [1] is 20 nM; with Hepatitis C virus [2] it was 1 nM; in the data set with Hepatitis C virus [4], 59 nM; in the data set on Hepatitis C virus [5], 1.4 nM. Moreover, the IC50 in [3] amounted to 58 nM.

Consider `O=C(c1nc2c(C(F)(F)F)cc(C3CC3)cn2c1Cl)N1CCC(N2CCOC2=O)CC1`, for which the EC50 in the data set with Hepatitis C virus [1] was 370 nM; in the data set with Hepatitis C virus [2], 12 nM; in the data set on Hepatitis C virus [4], > 1000 nM; in the data set with Hepatitis C virus [5] it was 8.3 nM. The half-maximal inhibitory concentration (IC50) in [3] came out at 76 nM.

With `O=C(c1nc2c(C(F)(F)F)cc(C3CC3)cn2c1Cl)N1CCC2(OCC3(CC3)CO2)C(O)C1` (racemic), the EC50 in the data set with Hepatitis C virus [1] is 230 nM; in the data set with Hepatitis C virus [2], 4.3 nM; in the data set with Hepatitis C virus [4], 770 nM; in the data set with Hepatitis C virus [5], 14 nM. The molecule also displayed an IC50 in data set [3] of 28 nM.

On to `Cn1c(C(=O)N2CCN([C@H]3CC[C@H](O)CC3)C(=O)C2)nc2c(C(F)(F)F)cc(C3CC3)cc21`, for which the EC50 is 150 nM in the data set on Hepatitis C virus [1], 3 nM in the data set on Hepatitis C virus [2], 230 nM in the data set on Hepatitis C virus [4] and 0.5 nM in the data set on Hepatitis C virus [5]. In addition, in the data set on Huh-7, the Activity result is given as “Non-toxic”. The molecule also yielded an IC50 in data set [3] of 24 nM. The chromatographic logD in [6] was determined as 4.3.

Regarding `O=C(c1nn2c(C(F)(F)F)cc(C3CC3)cc2c1Cl)N1CCN([C@@H]2C[C@H]3C[C@H]3[C@H]2O)C(=O)C1`, the concentration giving a half-maximal response (EC50) in the data set with Hepatitis C virus [1] was 38 nM; in the data set on Hepatitis C virus [2], 2.3 nM; with Hepatitis C virus [4], 65 nM; with Hepatitis C virus [5], 4 nM. The same molecule showed an IC50 in [3] of 23 nM.

For the molecule `O=C(c1nc2c(C(F)(F)F)cc(C3CC3)cn2c1Cl)N1CCN(C(=O)[C@H]2C[C@H](O)C2)CC1`, the concentration for a half-maximal effect (EC50) in the data set on Hepatitis C virus [1] is 720 nM; in the data set with Hepatitis C virus [2] it was 19 nM; in the data set on Hepatitis C virus [4] it was > 1000 nM; with Hepatitis C virus [5] it was 6.3 nM. In data set [3], this molecule registered a concentration for half-maximal inhibition (IC50) of 100 nM.

For the molecule `O=C(c1nn2c(C(F)(F)F)cc(C3CC3)cc2c1Cl)N1CCN([C@H]2C[C@@H]3C[C@@H]3[C@H]2O)C(=O)C1`, the EC50 in the data set with Hepatitis C virus [1] is > 1000 nM; in the data set with Hepatitis C virus [2], 14 nM; in the data set with Hepatitis C virus [4], > 1000 nM; in the data set with Hepatitis C virus [5], 41 nM. For the same molecule, the IC50 in data set [3] was determined as 18 nM.

As to `O=C(CO)O[C@H]1CC[C@H](N2CCN(C(=O)c3nc4c(C(F)(F)F)cc(C5CC5)cn4c3Cl)CC2=O)CC1`, in the data set on Rattus norvegicus, the Stability entry is “Stable”.

Turning to `O=C(c1nn2c(C(F)(F)F)cc(C3CC3)cc2c1Cl)N1CCC(N2CCOC2=O)CC1`, the EC50 in the data set with Hepatitis C virus [1] was determined as 94 nM; in the data set on Hepatitis C virus [2], 5 nM; with Hepatitis C virus [4] it was 370 nM; in the data set with Hepatitis C virus [5], 2 nM. Besides, in [3], the half-maximal inhibitory concentration (IC50) was 37 nM.

`O=C(c1nn2c(C(F)(F)F)cc(C3CC3)cc2c1Cl)N1CCN([C@H]2CC[C@H](O)CC2)C(=O)C1`: the EC50 in the data set on Hepatitis C virus [1] amounted to 32 nM; with Hepatitis C virus [2] it was 2 nM; in the data set on Hepatitis C virus [4], 310 nM; in the data set with Hepatitis C virus [5], 0.3 nM. The Activity result in the data set on Huh-7 was “Non-toxic”. The IC50 in data set [3] came out at 12 nM. In addition, the chromatographic logD in data set [6] was 4.1.

Take `O=C(c1nn2c(C(F)(F)F)cc(C3CC3)cc2c1Cl)N1CCN([C@H]2C[C@H]3C[C@H]3[C@H]2O)C(=O)C1`: the EC50 was > 1000 nM in the data set with Hepatitis C virus [1], 30 nM with Hepatitis C virus [2], > 1000 nM in the data set on Hepatitis C virus [4] and 120 nM in the data set with Hepatitis C virus [5]. Moreover, the IC50 in data set [3] is 16 nM.

Turning to `O=C(O)COCC(=O)O[C@H]1CC[C@H](N2CCN(C(=O)c3nc4c(C(F)(F)F)cc(C5CC5)cn4c3Cl)CC2=O)CC1`, in the data set on Rattus norvegicus, the Stability result is on record as “Stable”.

For the molecule `CCC(=O)O[C@H]1CC[C@H](N2CCN(C(=O)c3nc4c(C(F)(F)F)cc(C5CC5)cn4c3Cl)CC2=O)CC1`, the Stability result in the data set on Rattus norvegicus is “Stable”.

Regarding `CN(C)CC(=O)O[C@H]1CC[C@H](N2CCN(C(=O)c3nc4c(C(F)(F)F)cc(C5CC5)cn4c3Cl)CC2=O)CC1`, the Stability result in the data set with Rattus norvegicus is “Stable”.

As for `O=C(c1oc2c(C(F)(F)F)cc(C3CC3)cc2c1Cl)N1CCN([C@H]2CC[C@H](O)CC2)C(=O)C1`, the half-maximal effective concentration (EC50) in the data set on Hepatitis C virus [1] came to 22 nM; in the data set on Hepatitis C virus [2], 0.8 nM; in the data set with Hepatitis C virus [4], 110 nM; with Hepatitis C virus [5] it was 0.09 nM. For the same molecule, in the data set with Huh-7, the Activity result is reported as “Non-toxic”. The molecule also yielded an IC50 in [3] of 4 nM. Also, in [6], the chromatographic logD came out at 5.1.

Consider `CNC(=O)c1c(-c2ccc(F)cc2)oc2cc(N(CCO)S(C)(=O)=O)c(C3CC3)cc12` [NESBUVIR], for which the FC with Hepatitis C virus [7] was 2.2.

On to `O=C(c1nn2c(C(F)(F)F)cc(C3CC3)cc2c1Cl)N1CCN([C@@H]2C[C@@H]3C[C@@H]3[C@@H]2O)C(=O)C1`, for which the EC50 in the data set with Hepatitis C virus [1] was > 1000 nM; with Hepatitis C virus [2] it was 19 nM; in the data set with Hepatitis C virus [4] it was > 1000 nM; with Hepatitis C virus [5], 95 nM. In addition, the IC50 in data set [3] was determined as 23 nM.

As to `O=C(c1nn2c(C(F)(F)F)cc(C3CC3)cc2c1Cl)N1CCN([C@@H]2C[C@H]3C[C@H]3[C@@H]2O)C(=O)C1`, the EC50 turned out to be 64 nM in the data set with Hepatitis C virus [1], 4.9 nM with Hepatitis C virus [2], 400 nM with Hepatitis C virus [4] and 7.9 nM in the data set with Hepatitis C virus [5]. The 50% inhibitory concentration (IC50) in data set [3] came to 18 nM.

In the case of `O=C(c1nn2c(C(F)(F)F)cc(C3CC3)cc2c1Cl)N1CCC2(OCC3(CC3)CO2)C(O)C1` (racemic), the half-maximal effective concentration (EC50) in the data set on Hepatitis C virus [1] was found to be 39 nM; in the data set on Hepatitis C virus [2], 1.9 nM; with Hepatitis C virus [4], 250 nM; in the data set with Hepatitis C virus [5], 4 nM. Besides, the IC50 in data set [3] came to 10 nM.

Usually EC50 stands for the concentration needed to bring the measured effect to its halfway point. Read a high EC50 as a need for much substance. For orientation: IC50 means the point on the concentration scale where inhibition reaches its midpoint. Higher therefore signals lower potency. Broadly, the chromatographic logD is lipophilicity estimated from chromatographic retention. Low values mean a more hydrophilic compound, high ones a more lipophilic compound.

The values above are taken from ChEMBL document CHEMBL3124867, “Hepatitis C replication inhibitors that target the viral NS4B protein” (J Med Chem, 2014).
